Values belong to the molecule of their own block, whether it stands above or below them.
Assays:
SKBR-3 cells [1] = assay: Cellular distribution of peptide nanoparticles; assay type: cell-based, human; conditions: SKBR-3, 50 μM, 4 h
[2] = target: PD-L1 on the membrane of SKBR-3 cells (Homo sapiens, UniProt Q9NZQ7); assay: Co-location of nanoparticles and PD-L1 on cell membrane; assay type: cell-based; conditions: SKBR-3, 4 h, FITC immunofluorescence
In short: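 PD-L1 on cells was immunostained with a FITC-labelled goat anti-mouse secondary (1:1000, 1 h, room temperature) after PBS washes. Nuclei were stained with DAPI and cells imaged by confocal microscopy. Co-localization with the nanoparticle signal was quantified computationally.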

4T1 cells [3] = assay: Intracellular distribution of internalized TPM2 and TPM3; assay type: cell-based, mouse; conditions: 50 μM, 4, 24 and 48 h, LysoTracker, CLSM
PD-L1 on 4T1 cells = PD-L1 on 4T1 cells (Mus musculus, UniProt Q9EP73); assay: Surface PD-L1 level after treatment; assay type: cell-based; conditions: 4T1, nanoparticles 50 μM or antibody 68 nM, 4 h, flow cytometry
Sequence of PD-L1 on 4T1 cells (Q9EP73 19-290): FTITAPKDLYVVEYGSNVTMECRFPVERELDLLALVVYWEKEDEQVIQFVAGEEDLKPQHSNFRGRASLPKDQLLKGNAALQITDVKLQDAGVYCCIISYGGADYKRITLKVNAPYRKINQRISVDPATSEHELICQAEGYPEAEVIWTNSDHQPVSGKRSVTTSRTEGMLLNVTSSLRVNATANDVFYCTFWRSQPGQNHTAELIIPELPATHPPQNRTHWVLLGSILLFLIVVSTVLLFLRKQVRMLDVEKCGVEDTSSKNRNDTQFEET
In short: (§1)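 Cells were washed and moved to medium without FBS or penicillin/streptomycin. They were treated 4 h at 37 °C, 5% CO₂ with nanoparticles (50 μM) or anti-PD-L1 antibody (68 nM). Surface PD-L1 was stained 15 min at 4 °C with BV421 antibody (1:200), anti-human for SKBR-3 and anti-mouse for 4T1. Cells were PBS-washed three times and analysed by flow cytometry.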

PD-L1 on SKBR-3 cells = PD-L1 on SKBR-3 cells (Homo sapiens, UniProt Q9NZQ7); assay: Surface PD-L1 level after treatment; assay type: cell-based; conditions: SKBR-3, nanoparticles 50 μM or antibody 68 nM, 4 h, flow cytometry
Sequence of PD-L1 on SKBR-3 cells (Q9NZQ7 19-290): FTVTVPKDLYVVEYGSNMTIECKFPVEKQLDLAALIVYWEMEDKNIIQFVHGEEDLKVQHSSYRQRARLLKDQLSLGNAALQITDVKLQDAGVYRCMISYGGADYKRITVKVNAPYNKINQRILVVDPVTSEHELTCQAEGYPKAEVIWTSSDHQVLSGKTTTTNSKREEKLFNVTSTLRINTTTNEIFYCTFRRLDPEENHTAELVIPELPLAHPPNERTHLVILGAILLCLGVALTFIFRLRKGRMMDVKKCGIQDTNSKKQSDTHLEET
In short: as §1

4T1 cells [4] = assay: Cytotoxicity, CCK-8; assay type: cell-based, mouse; conditions: 4T1, CCK-8, 24 h, 1-200 μM; TPM1 finding at 100 μM or 200 μM
In short: (§2)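 Cells at 8 × 10³ per well were exposed to 1, 10, 50, 100 and 200 μM nanoparticles in DMEM, RPMI-1640 or McCoy's 5A complete medium for 24 h. CCK-8 was added for a further 2 h and OD450 read. Viability (%) = [(treated − blank)/(control − blank)] × 100.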

Zeta potential by DLS = assay type: physicochemical; conditions: 200 μM, mean n = 3
mice bearing 4T1 tumour = assay: Bio-distribution, ex vivo fluorescence imaging; assay type: in vivo, mouse; conditions: single i.v. 13 mg/kg, 4T1 tumour mice, post-injection
In short: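 Female Balb/c mice (6–8 weeks) carrying subcutaneous 4T1 tumours (1 × 10⁶ cells, right flank) got a single tail-vein dose of 13 mg/kg nanoparticle. n = 3 per group per time point. Tumour, heart, liver, spleen, lung, kidney, intestine and muscle were harvested at 2, 4, 6, 8, 10, 24, 48, 72 and 168 h post-injection and imaged ex vivo by fluorescence.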

[5] = target: T1, human PD-L1 recombinant protein (Homo sapiens, UniProt Q9NZQ7); assay: CD and FTIR spectroscopy of β-sheet formation; assay type: biochemical; conditions: human PD-L1, 24 h, 50 μM, ratio 1000:1
T1 sequence (Q9NZQ7 19-239 limits assumed): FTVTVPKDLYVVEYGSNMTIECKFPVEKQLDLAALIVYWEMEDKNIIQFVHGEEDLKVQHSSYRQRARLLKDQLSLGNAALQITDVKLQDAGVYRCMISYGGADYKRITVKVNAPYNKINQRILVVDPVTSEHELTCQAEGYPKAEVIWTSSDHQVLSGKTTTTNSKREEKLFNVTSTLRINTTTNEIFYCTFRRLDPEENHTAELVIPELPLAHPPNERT
In short: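 Nanoparticles were incubated with or without recombinant human PD-L1. β-sheet formation was then detected by CD spectroscopy, with FTIR alongside.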

[6] = target: T1, human PD-L1 recombinant protein; assay: PD-L1-induced fibrillar transformation in aqueous solution; assay type: biochemical; conditions: 24 h incubation
In short: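 Recombinant human PD-L1 was added to 50 μM nanoparticle solution at molar ratios of 1:100, 1:500, 1:1000, 1:2000 and 1:5000. Mixtures were incubated 0.5 h, 4 h and 24 h, then prepared for TEM to view morphology change.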

[7] = TEM morphology of nanoparticles; assay type: physicochemical; conditions: 50 μM, uranyl acetate stain
In short: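 A 50 μM nanoparticle solution was dried on holey-carbon copper grids and stained with 2% uranyl acetate for 3 min. Grids were imaged by TEM at 120 kV.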

[8] = Critical aggregation concentration; assay type: physicochemical; conditions: pyrene probe, I1 (373 nm)/I3 (384 nm), 0.01-50 μM, 37 °C for 2 h, fluorescence
In short: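 Pyrene fluorescence was excited at 335 nm and emission recorded. The I1 (373 nm)/I3 (384 nm) intensity ratio was used to derive the critical aggregation concentration.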

[9] = system: 4T1 cells co-cultured with activated CD8+ T cells; assay: Killing effect of activated CD8+ T cells on treated 4T1 cells; assay type: cell-based, mouse; conditions: co-culture of 4T1 and activated CD8+ T cells
In short: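 Splenic mouse CD8⁺ T cells were expanded with IL-2 and activated with anti-CD3/CD28 beads. 4T1 cells were pretreated 4 h with test compound or anti-PD-L1 antibody (68 nM), washed, then co-cultured with T cells (1:10) for 24 h. T cells alone on 4T1 served as control. Read-outs: CCK-8 viability (6 × 10³ cells/well) or calcein-AM staining, 20 min (2 × 10⁴ cells/well).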

LLC cells = assay: Cytotoxicity, CCK-8; assay type: cell-based, mouse; conditions: CCK-8, 24 h, 1-200 μM, TPM1 finding at 100 μM or 200 μM
In short: as §2

SKBR-3 cells [10] = assay: Cytotoxicity, CCK-8; assay type: cell-based, human; conditions: SKBR-3, CCK-8, 24 h, 1-200 μM; TPM1 finding at 100 μM or 200 μM
In short: as §2

4T1 cells [11] = assay: Cellular distribution of peptide nanoparticles; assay type: cell-based, mouse; conditions: 4T1, 50 μM, 4 h
Particle size by DLS = assay type: physicochemical; conditions: aqueous solution, 200 μM
[12] = system: mice bearing 4T1 breast cancer; assay: In vivo inflammatory effect, serum TNF, IL-6, IL-1β ELISA; set-up: species or system mouse; conditions: 21 days after a single dose, 4T1 tumour mice, n = 5
In short: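 Serum was taken from 4T1 tumour-bearing mice (n = 5 per group) 21 days after a single dose. Arms: PBS 200 μL i.v., nanoparticles 13 mg/kg via tail vein, anti-PD-L1 antibody 5 mg/kg. TNF, IL-6 and IL-1β were measured by ELISA.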

HFF cells = assay: Cytotoxicity, CCK-8; assay type: cell-based, human; conditions: CCK-8, 24 h, 1, 10, 50, 100 and 200 μM, n = 5
In short: as §2

PD-L1 in 4T1 cells = assay: Upregulation of PD-L1 induced by IFN-γ; assay type: cell-based, mouse; conditions: 4T1, 100 ng/mL, 24 h
In short: (§3)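 4T1 cells received mouse IFN-γ (100 ng/mL) in complete medium for 24 h. Western blot: cells PBS-washed three times, lysed on ice in RIPA buffer with 1% protease inhibitor, spun 13523 × g, 3 min, 4 °C; band density quantified. Flow cytometry: PBS-washed cells stained with BV421-labelled mouse anti-PD-L1 (1:200), 15 min, 4 °C, washed thrice.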

PD-L1 in SKBR-3 cells = assay: Upregulation of PD-L1 induced by IFN-γ; assay type: cell-based, human; conditions: SKBR-3, 100 ng/mL, 24 h
In short: as §3, with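 “Recombinant human IFN-γ” for “4T1 cells received mouse IFN-γ”, “ng/mL) added to” for “ng/mL) in”, “medium of SKBR-3 cells” for “medium”, “BV421-labelled human” for “BV421-labelled mouse”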

Sequence of PD-L1 on the membrane of SKBR-3 cells (Q9NZQ7 19-290): as the sequence (Q9NZQ7 19-290) above

co-localization with PD-L1 on cell membrane [2]: No apparent co-localization | fate of internalized nanoparticles (4T1 cells [3]): predominately degraded in lysosomes | change in PD-L1 expression levels before and after incubation (PD-L1 on 4T1 cells): no significant changes | change in PD-L1 expression levels before and after incubation (PD-L1 on SKBR-3 cells): no significant changes | zeta potential of initial nanoparticles (Zeta potential by DLS): +19.6 mV | time of peak fluorescence intensity in the tumour (mice bearing 4T1 tumour; ex vivo imaging): 24 h | fluorescent signals in the tumour remained until (mice bearing 4T1 tumour): 48 h | CD signals after incubation with PD-L1 protein [5]: No such change | morphology after incubation with PD-L1 proteins (TEM) [6]: no noticeable change in morphology | morphology of nanoparticles (TEM) [7]: spherical structure | critical aggregation concentration (CAC) [8]: 9.8 µM | diameter of nanoparticles (DLS) (Particle size by DLS): ~ 19 nm | serum TNF, IL-6 and IL-1β versus PBS and other groups [12]: no significant difference
Molecule: Ac-K(Ce6)-GGAAK-SGQYASYHCWCWRDPGRSGGSK [TPM2]
location of Ce6 red fluorescence signals (CLSM) (SKBR-3 cells [1]): inside cells rather than on the cell membranes | cytotoxicity (4T1 cells [4]): No cytotoxicity | effect on T cell activity [9]: no effect | cytotoxicity (LLC cells): No cytotoxicity | cytotoxicity (SKBR-3 cells [10]): No cytotoxicity | location of Ce6 red fluorescence signals (CLSM) (4T1 cells [11]): inside cells rather than on the cell membranes | cytotoxicity (HFF cells): no apparent cytotoxicity

B1: IFN-γ: human or mouse IFN-γ (PeproTech), 100 ng/mL, used to upregulate PD-L1 expression (protein, UniProt P01579 24-161, looked up)
Interferon gamma: QDPYVKEAENLKKYFNAGHSDVADNGTLFLGILKNWKEESDRKIMQSQIVSFYFKLFKNFKDDQSIQKSVETIKEDMNVKFFNSNKKKRDDFEKLTNYSVTDLNVQRKAIHELIQVMAELSPAAKTGKRKRSQMLFRG
PD-L1 expression after IFN-γ treatment (PD-L1 in 4T1 cells): increased PD-L1 expression | PD-L1 expression after IFN-γ treatment (PD-L1 in SKBR-3 cells): increased PD-L1 expression

— publication PMC11550832 (Nature Communications, 2024)
